Reference: ChEMBL document CHEMBL4350999, “Enhanced tumor retention of NTSR1-targeted agents by employing a hydrophilic cysteine cathepsin inhibitor” (Eur J Med Chem, 2019)

Legend:
[1] = Drug excretion in SCID mouse xenografted with human HT-29 cells at 0.37 MBq/mouse, iv measured at 4 hrs using 177Lu labelled compound by gamma counter analysis; type: ADME, organism-based; conditions: in vivo
Method in brief: (§1)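 Female SCID mice bearing s.c. flank HT-29 xenografts (5 × 10^6 cells in Matrigel, ~80 mm3). Given 10 μCi (0.37 MBq) 177Lu conjugate i.v. by tail vein; groups sacrificed at 4, 24, 72 h. Tissues weighed and gamma-counted as %ID/g, excretion as %ID; n = 5, mean ± SD. Blocking arms: colchicine 1 mg/kg i.p. beforehand, or D-lysine 40 mg/kg co-injected.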

[2] = Drug uptake in blood of SCID mouse xenografted with human HT-29 cells at 0.37 MBq/mouse, iv measured at 4 hrs using 177Lu labelled compound by gamma counter analysis; type: ADME, organism-based; conditions: in vivo; method in brief: as §1
[3] = Drug uptake in heart of SCID mouse xenografted with human HT-29 cells at 0.37 MBq/mouse, iv measured at 4 hrs using 177Lu labelled compound by gamma counter analysis; type: ADME, organism-based; conditions: in vivo
Method in brief: (§2)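 Female SCID mice (5 weeks) bore s.c. flank xenografts of HT-29 cells (5 × 10^6 in Matrigel), used at about 80 mm3 (two weeks) and randomized. Each mouse received 10 μCi (0.37 MBq) of HPLC-purified 177Lu-conjugate via tail vein. Tissues were excised, weighed and gamma-counted, expressed as %ID/g; mean ± SD, n = 5.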

[4] = Drug uptake in liver of SCID mouse xenografted with human HT-29 cells at 0.37 MBq/mouse, iv measured at 4 hrs using 177Lu labelled compound by gamma counter analysis; type: ADME, organism-based; conditions: in vivo; method in brief: as §2
[5] = Drug uptake in spleen of SCID mouse xenografted with human HT-29 cells at 0.37 MBq/mouse, iv measured at 4 hrs using 177Lu labelled compound by gamma counter analysis; type: ADME, organism-based; conditions: in vivo
Method in brief: (§3)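 Female SCID mice (5 weeks old) received s.c. flank HT-29 cells (5 × 10^6 in Matrigel). At ~80 mm3, two weeks later, mice were randomized and given 10 μCi (0.37 MBq) of purified 177Lu conjugate i.v. by tail vein. Mice were killed at 4, 24 or 72 h. Tissues were weighed and gamma counted as %ID/g, mean ± SD, n = 5. Tumor-to-tissue ratios were calculated.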

[6] = Drug uptake in large intestine of SCID mouse xenografted with human HT-29 cells at 0.37 MBq/mouse, iv measured at 4 hrs using 177Lu labelled compound by gamma counter analysis; type: ADME, organism-based; conditions: in vivo; method in brief: as §2
[7] = Drug uptake in bone of SCID mouse xenografted with human HT-29 cells at 0.37 MBq/mouse, iv measured at 4 hrs using 177Lu labelled compound by gamma counter analysis; type: ADME, organism-based, Bone element; conditions: in vivo; method in brief: as §2
[8] = Drug uptake in heart of SCID mouse xenografted with human HT-29 cells at 0.37 MBq/mouse, iv measured at 24 hrs using 177Lu labelled compound by gamma counter analysis; type: ADME, organism-based; conditions: in vivo; method in brief: as §2
[9] = Drug uptake in brain of SCID mouse xenografted with human HT-29 cells at 0.37 MBq/mouse, iv measured at 4 hrs using 177Lu labelled compound by gamma counter analysis; type: ADME, organism-based; conditions: in vivo; method in brief: as §2
[10] = Drug uptake in lung of SCID mouse xenografted with human HT-29 cells at 0.37 MBq/mouse, iv measured at 24 hrs using 177Lu labelled compound by gamma counter analysis; type: ADME, organism-based; conditions: in vivo; method in brief: as §2
[11] = Drug uptake in blood of SCID mouse xenografted with human HT-29 cells at 0.37 MBq/mouse, iv measured at 24 hrs using 177Lu labelled compound by gamma counter analysis; type: ADME, organism-based; conditions: in vivo; method in brief: as §1
[12] = Drug uptake in SCID mouse xenografted with human HT-29 cells assessed as tumour retention level at 0.37 MBq/mouse, iv measured at 4 hrs using 177Lu labelled compound by gamma counter analysis; type: ADME, organism-based; conditions: in vivo; method in brief: as §1
[13] = Drug uptake in spleen of SCID mouse xenografted with human HT-29 cells at 0.37 MBq/mouse, iv measured at 24 hrs using 177Lu labelled compound by gamma counter analysis; type: ADME, organism-based; conditions: in vivo; method in brief: as §3
[14] = Drug uptake in small intestine of SCID mouse xenografted with human HT-29 cells at 0.37 MBq/mouse, iv measured at 24 hrs using 177Lu labelled compound by gamma counter analysis; type: ADME, organism-based; conditions: in vivo; method in brief: as §2
[15] = Drug uptake in large intestine of SCID mouse xenografted with human HT-29 cells at 0.37 MBq/mouse, iv measured at 24 hrs using 177Lu labelled compound by gamma counter analysis; type: ADME, organism-based; conditions: in vivo; method in brief: as §2
[16] = Drug uptake in kidney of SCID mouse xenografted with human HT-29 cells at 0.37 MBq/mouse, iv measured at 24 hrs using 177Lu labelled compound by gamma counter analysis; type: ADME, organism-based; conditions: in vivo; method in brief: as §2
[17] = Drug uptake in muscle of SCID mouse xenografted with human HT-29 cells at 0.37 MBq/mouse, iv measured at 24 hrs using 177Lu labelled compound by gamma counter analysis; type: ADME, organism-based, Muscle tissue; conditions: in vivo; method in brief: as §2
[18] = Drug uptake in bone of SCID mouse xenografted with human HT-29 cells at 0.37 MBq/mouse, iv measured at 24 hrs using 177Lu labelled compound by gamma counter analysis; type: ADME, organism-based, Bone element; conditions: in vivo; method in brief: as §1
[19] = Drug uptake in liver of SCID mouse xenografted with human HT-29 cells at 0.37 MBq/mouse, iv measured at 72 hrs using 177Lu labelled compound by gamma counter analysis; type: ADME, organism-based; conditions: in vivo; method in brief: as §2
[20] = Drug uptake in pancreas of SCID mouse xenografted with human HT-29 cells at 0.37 MBq/mouse, iv measured at 72 hrs using 177Lu labelled compound by gamma counter analysis; type: ADME, organism-based; conditions: in vivo; method in brief: as §2
[21] = Drug uptake in stomach of SCID mouse xenografted with human HT-29 cells at 0.37 MBq/mouse, iv measured at 72 hrs using 177Lu labelled compound by gamma counter analysis; type: ADME, organism-based; conditions: in vivo; method in brief: as §3
[22] = Drug uptake in small intestine of SCID mouse xenografted with human HT-29 cells at 0.37 MBq/mouse, iv measured at 72 hrs using 177Lu labelled compound by gamma counter analysis; type: ADME, organism-based; conditions: in vivo; method in brief: as §2
[23] = Drug uptake in large intestine of SCID mouse xenografted with human HT-29 cells at 0.37 MBq/mouse, iv measured at 72 hrs using 177Lu labelled compound by gamma counter analysis; type: ADME, organism-based; conditions: in vivo; method in brief: as §2
[24] = Drug uptake in kidney of SCID mouse xenografted with human HT-29 cells at 0.37 MBq/mouse, iv measured at 72 hrs using 177Lu labelled compound by gamma counter analysis; type: ADME, organism-based; conditions: in vivo; method in brief: as §2
[25] = Drug uptake in brain of SCID mouse xenografted with human HT-29 cells at 0.37 MBq/mouse, iv measured at 72 hrs using 177Lu labelled compound by gamma counter analysis; type: ADME, organism-based; conditions: in vivo; method in brief: as §2
[26] = Drug uptake in SCID mouse xenografted with human HT-29 cells assessed as tumour retention level at 0.37 MBq/mouse, iv measured at 72 hrs using 177Lu labelled compound by gamma counter analysis; type: ADME, organism-based; conditions: in vivo; method in brief: as §1
[27] = Drug uptake in membrane of human HT-29 cells measured after 240 mins using 177Lu labelled compound by gamma counter method relative to control; type: ADME, cell-based; conditions: ht-29, 4 h
Method in brief: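 HT-29 cells (~1 × 10^6 in 1 mL medium) were incubated with 177Lu-conjugate (100,000 cpm) at 37 °C and sampled at 15–240 min. After medium washes, surface-bound activity was stripped with pH 2.8 glycine-HCl/NaCl buffer, and the internalized fraction was taken from the 1% SDS lysate. Fractions were gamma-counted as % of total added activity; mean ± SD, n = 3.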

Structure (SMILES) | Drug excretion [1] | Drug uptake [2] | Drug uptake [3] | Drug uptake [4] | Drug uptake [5] | Drug uptake [6] | Drug uptake [7] | Drug uptake [8] | Drug uptake [9] | Drug uptake [10] | Drug uptake [12] | Drug uptake [13] | Drug uptake [14] | Drug uptake [15] | Drug uptake [16] | Drug uptake [17] | Drug uptake [18] | Drug uptake [19] | Drug uptake [20] | Drug uptake [21] | further results
Cc1cc(O)cc(C)c1C[C@H](NC(=O)[C@@H]1CCCN1C(=O)[C@H](CCCNC(=N)N)NC(=O)[C@H](CCCNC(=N)N)N(C)C(=O)[C@@H]1CCCN1C(=O)[C@H](CCCCN)NC(=O)[C@@H](CO)NC(=O)[C@@H](CO)NC(=O)[C@@H](CO)NC(=O)[C@H](Cc1cn(CC(=O)N[C@H](CO)C(=O)N[C@H](CO)C(=O)N[C@H](CO)C(=O)NCC(=O)NCCCC[C@H](NC(=O)[C@H](Cc2ccccc2)NC(=O)OCc2ccccc2)C(=O)NCCc2ccccc2)nn1)NC(=O)CN1CCN(CC(=O)O)CCN(CC(=O)O)CCN(CC(=O)O)CC1)C(=O)N[C@H](C(=O)N[C@@H](CC(C)C)C(=O)O)C(C)(C)C | 36.6 %ID | 0.83 % ID/g | 1.1 % ID/g | 9.2 % ID/g | 19 % ID/g | 4 % ID/g | 2.6 % ID/g | 0.6 % ID/g | 0.11 % ID/g | 2.2 % ID/g | 8.4 % ID/g | 18 % ID/g | 5.6 % ID/g | 2.6 % ID/g | 55 % ID/g | 0.38 % ID/g | 1.8 % ID/g | 5.3 % ID/g | 0.68 % ID/g | 0.51 % ID/g | Drug uptake [11]: 0.14 % ID/g; Drug uptake [22]: 3.2 % ID/g; Drug uptake [23]: 1.62 % ID/g; Drug uptake [24]: 28 % ID/g; Drug uptake [25]: 0.01 % ID/g; Drug uptake [26]: 3.4 % ID/g
Cc1cc(O)cc(C)c1C[C@H](NC(=O)[C@@H]1CCCN1C(=O)[C@H](CCCNC(=N)N)NC(=O)[C@H](CCCNC(=N)N)N(C)C(=O)[C@@H]1CCCN1C(=O)[C@H](CCCCN)NC(=O)[C@@H](CO)NC(=O)[C@@H](CO)NC(=O)[C@@H](CO)NC(=O)[C@H](Cc1cn(CCNC(=O)[C@H](CCCNC(=N)N)NC(=O)[C@H](CC(C)C)NC(=O)CCC(=O)O)nn1)NC(=O)CN1CCN(CC(=O)O)CCN(CC(=O)O)CCN(CC(=O)O)CC1)C(=O)N[C@H](C(=O)N[C@@H](CC(C)C)C(=O)O)C(C)(C)C | 75 %ID | 0.01 % ID/g | 0.13 % ID/g | 0.42 % ID/g | 1 % ID/g | 1 % ID/g | 0.18 % ID/g | 0.01 % ID/g | 0.02 % ID/g | 0.25 % ID/g | 5.6 % ID/g | 1.6 % ID/g | 1.9 % ID/g | 0.73 % ID/g | 39 % ID/g | 0.05 % ID/g | 0.15 % ID/g | 0.26 % ID/g | 0.08 % ID/g | 0.08 % ID/g | Drug uptake [22]: 1.07 % ID/g; Drug uptake [23]: 0.36 % ID/g; Drug uptake [24]: 15 % ID/g; Drug uptake [25]: 0.01 % ID/g; Drug uptake [26]: 2.6 % ID/g; Drug uptake [27]: Not Active
